Measurements: ChEMBL document CHEMBL3112579, “Inhibition of 5-oxo-6,8,11,14-eicosatetraenoic acid-induced activation of neutrophils and eosinophils by novel indole OXE receptor antagonists” (J Med Chem, 2014)
Activity calls are given as the source filed them. The calls are words filed in the database; no cut-off is given here.

Key:
[1] = target: T1, Oxoeicosanoid receptor 1 (Homo sapiens, UniProt Q8TDS5); experiment: Antagonist activity at OXE receptor (unknown origin) expressed in indo-1 loaded neutrophils assessed as inhibition of 5-oxo-ETE-induced calcium mobilization incubated for 2 mins prior to 5-oxo-ETE induction by spectrofluorometric analysis; assay type: functional
T1 sequence (Q8TDS5 whole entry): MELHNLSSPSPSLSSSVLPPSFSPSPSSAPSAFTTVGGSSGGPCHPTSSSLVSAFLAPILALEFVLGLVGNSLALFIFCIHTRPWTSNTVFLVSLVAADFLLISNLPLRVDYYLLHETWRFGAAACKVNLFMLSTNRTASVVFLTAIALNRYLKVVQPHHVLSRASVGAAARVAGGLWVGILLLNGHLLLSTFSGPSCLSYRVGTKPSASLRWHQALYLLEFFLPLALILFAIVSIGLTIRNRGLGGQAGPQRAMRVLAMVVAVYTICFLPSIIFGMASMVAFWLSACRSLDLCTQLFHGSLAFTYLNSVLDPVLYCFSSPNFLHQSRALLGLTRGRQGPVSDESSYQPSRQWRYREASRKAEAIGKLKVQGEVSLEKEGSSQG

[2] = target: T2, fMet-Leu-Phe receptor (Homo sapiens) (UniProt P21462); experiment: Antagonist activity at FPR1 receptor (unknown origin) expressed in indo-1 loaded neutrophils assessed as inhibition of fMLP-induced calcium mobilization at 10 uM by spectrofluorometric analysis; assay type: functional
T2 sequence (whole entry): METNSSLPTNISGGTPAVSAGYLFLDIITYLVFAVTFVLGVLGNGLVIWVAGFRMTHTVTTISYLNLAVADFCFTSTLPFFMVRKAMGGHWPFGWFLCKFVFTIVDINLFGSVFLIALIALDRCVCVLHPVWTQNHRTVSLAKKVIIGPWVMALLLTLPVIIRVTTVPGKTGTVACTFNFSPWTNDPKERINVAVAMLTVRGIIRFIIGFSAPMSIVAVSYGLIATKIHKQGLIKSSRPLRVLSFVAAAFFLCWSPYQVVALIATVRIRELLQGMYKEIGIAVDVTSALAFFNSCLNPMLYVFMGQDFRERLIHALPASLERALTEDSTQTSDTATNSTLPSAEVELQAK
Procedure, shortened: (§1)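 Human blood neutrophils (dextran sedimentation, Ficoll, hypotonic lysis) loaded with indo-1 AM. Ca++ 1.8 mM and Mg++ 1 mM added to the cuvette. Read at 37 °C with stirring, ex 331/em 410 nm. Vehicle or antagonist (10 μM) added, 5-oxo-ETE (10 nM) 2 min later, second agonist (LTB4, PAF, fMLP or IL-8) after a further 2 min, digitonin (0.1%) 1 min later for maximal fluorescence. Two independent experiments.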

[3] = test system: Liver; experiment: Drug metabolism in Sprague-Dawley rat liver homogenates assessed as retention time of unmetabolized compound at 20 uM by reversed-phase HPLC analysis; assay type: ADME, tissue-based; conditions: tissue homogenate
Procedure, shortened: (§2)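 Male Sprague-Dawley rat liver homogenized in 0.25 M sucrose and spun at 600 × g for 10 min. Supernatant (0.8 ml) combined with phosphate buffer pH 7.4 (final 50 mM) and NADPH (final 1 mM). Compound (20 μM) incubated 60 min at 37 °C, stopped with ice-cold MeOH. Products analysed by reversed-phase HPLC with UV detection.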

[4] = species on record: Homo sapiens; experiment: Antagonist activity at interleukin-8 receptor (unknown origin) expressed in indo-1 loaded neutrophils assessed as inhibition of IL-8-induced calcium mobilization by spectrofluorometric analysis; procedure, shortened: as §1
[5] = test system: Liver; experiment: Drug metabolism in Sprague-Dawley rat liver homogenates in presence of ATP, CoA, L-carnitine, NAD+; assay type: ADME, tissue-based; conditions: tissue homogenate
[6] = target: Platelet-activating factor receptor (Homo sapiens) (UniProt P25105); experiment: Antagonist activity at PAF receptor (unknown origin) expressed in indo-1 loaded neutrophils assessed as inhibition of PAF-induced calcium mobilization at 10 uM by spectrofluorometric analysis; assay type: functional; procedure, shortened: as §1
Platelet-activating factor receptor (Homo sapiens), sequence (P25105 whole entry): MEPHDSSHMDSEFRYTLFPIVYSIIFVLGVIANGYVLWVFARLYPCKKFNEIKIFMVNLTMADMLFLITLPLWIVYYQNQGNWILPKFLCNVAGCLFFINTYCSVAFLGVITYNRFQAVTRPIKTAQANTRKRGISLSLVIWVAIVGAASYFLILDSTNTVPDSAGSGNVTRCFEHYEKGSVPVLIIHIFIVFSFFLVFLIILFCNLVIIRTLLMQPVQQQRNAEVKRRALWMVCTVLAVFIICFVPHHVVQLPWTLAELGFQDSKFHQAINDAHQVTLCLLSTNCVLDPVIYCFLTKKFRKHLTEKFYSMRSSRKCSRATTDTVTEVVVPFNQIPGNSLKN

[7] = target: T1, Oxoeicosanoid receptor 1; experiment: Antagonist activity at OXE receptor (unknown origin) expressed in anti-CD49d-labeled neutrophils assessed as inhibition of 5-oxo-ETE-induced F-actin polymerization preincubated for 5 mins followed by 5-oxo-ETE induction measured after 20 secs by flow cytometric analysis
Procedure, shortened: (§3)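 Unfractionated human leukocytes (dextran sedimentation, hypotonic lysis) stained 30 min on ice with APC-anti-CD49d, 5.5×10^6 cells/ml in PBS with Ca++/Mg++. Preincubated 5 min at 37 °C with vehicle or inhibitor, then 5-oxo-ETE (final 10 nM) for 20 s. Fixed in formaldehyde (final 8.5%), permeabilized with lysophosphatidylcholine, NBD-phalloidin (final 0.3 μM) overnight at 4 °C, flow cytometry. Eosinophils gated as high side scatter/high CD49d, neutrophils as high side scatter/low CD49d.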

[8] = Drug metabolism in Sprague-Dawley rat liver homogenates at 20 uM after 60 mins by reversed-phase HPLC analysis in presence of NADPH; assay type: ADME, tissue-based; conditions: read-out: Drug metabolism; procedure, shortened: as §2
[9] = test system: Liver; experiment: Drug metabolism in Sprague-Dawley rat liver homogenates assessed as metabolite retention time at 20 uM by reversed-phase HPLC analysis; assay type: ADME, tissue-based; conditions: tissue homogenate; procedure, shortened: as §2
[10] = test system: Rattus norvegicus; experiment: Drug metabolism in […] in presence of NADPH; assay type: ADME
[11] = target: Leukotriene B4 receptor 1 (Homo sapiens) (UniProt Q15722); experiment: Antagonist activity at LTB4 receptor (unknown origin) expressed in indo-1 loaded neutrophils assessed as inhibition of LTB4-induced calcium mobilization at 10 uM by spectrofluorometric analysis; assay type: functional; procedure, shortened: as §1
Leukotriene B4 receptor 1 (Homo sapiens), sequence (Q15722 whole entry): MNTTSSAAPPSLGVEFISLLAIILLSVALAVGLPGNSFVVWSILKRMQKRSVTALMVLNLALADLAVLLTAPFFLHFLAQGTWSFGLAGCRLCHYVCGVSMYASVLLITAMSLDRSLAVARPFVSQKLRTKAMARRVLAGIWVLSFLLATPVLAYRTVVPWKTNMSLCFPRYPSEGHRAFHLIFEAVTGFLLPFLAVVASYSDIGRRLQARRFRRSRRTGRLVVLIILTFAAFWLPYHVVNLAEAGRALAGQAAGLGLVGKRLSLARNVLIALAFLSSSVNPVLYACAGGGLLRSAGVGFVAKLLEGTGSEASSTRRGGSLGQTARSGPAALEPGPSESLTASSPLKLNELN

[12] = target: T1, Oxoeicosanoid receptor 1; experiment: Antagonist activity at OXE receptor in human neutrophils assessed as inhibition of 5-oxo-ETE-induced calcium mobilization by spectrofluorometric analysis; assay type: functional
Procedure, shortened: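 Indo-1 AM-loaded human neutrophils (dextran, Ficoll, hypotonic lysis) in PBS with Ca++ 1.8 mM and Mg++ 1 mM, stirred at 37 °C, ex 331/em 410 nm. Vehicle (DMSO) or antagonist at varied concentrations, then 5-oxo-ETE (final 10 nM) 2 min later, then digitonin (0.1%) 1 min later for maximal signal. IC50s are means ± SE of per-experiment IC50 values.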

[13] = target: T1, Oxoeicosanoid receptor 1; experiment: Potency index, ratio of compound activity to Gue1654 activity for antagonism of OXE receptor (unknown origin) expressed in anti-CD49d-labeled neutrophils assessed as inhibition of 5-oxo-ETE-induced F-actin polymerization
[14] = target: T1, Oxoeicosanoid receptor 1; experiment: Potency index, ratio of compound activity to Gue1654 activity for antagonism of OXE receptor (unknown origin) expressed in anti-CD49d-labeled eosinophils assessed as inhibition of 5-oxo-ETE-induced F-actin polymerization
[15] = target: T1, Oxoeicosanoid receptor 1; experiment: Antagonist activity at OXE receptor (unknown origin) expressed in anti-CD49d-labeled eosinophils assessed as inhibition of 5-oxo-ETE-induced F-actin polymerization preincubated for 5 mins followed by 5-oxo-ETE induction measured after 20 secs by flow cytometric analysis
Procedure, shortened: as §3, with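 “s.” for “s. Fixed in formaldehyde (final 8.5%), permeabilized with lysophosphatidylcholine, NBD-phalloidin (final 0.3 μM) overnight at 4 °C, flow cytometry.”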

`CCCCCCc1cc2cc(Br)ccc2n1C(=O)CC(C)CC(=O)O` (centres undefined) showed an IC50 [1] of 638 nM.
For `CCCCCCc1cc2ccc(Br)cc2n1C(=O)CC(C)CC(=O)O` (centres undefined), the IC50 [1] was 30 nM.
In the case of `CCCCCc1cc2ccccc2n1C(=O)CCCC(=O)O`, the IC50 [1] is reported as 2150 nM.
`CCCCCCc1[nH]c2ccccc2c1C(=O)CCCC(=O)O` showed an IC50 [1] of 9750 nM and an inhibition [1] of 50%.
`CCCCCCCCc1cc2ccccc2n1C(=O)CCCC(=O)O` gave an IC50 [1] of 570 nM.
With `CCCCCCCCCCCc1cc2ccccc2n1C(=O)CCCC(=O)O` the IC50 [1] was 700 nM.
In the case of `CCCCCCc1cc2ccc(Cl)cc2n1C(=O)CC(C)CC(=O)O` (racemic), the inhibition [2] is reported as “inactive”, the Retention_time [3] is reported as 30.2 min and the inhibition [4] is reported as “inactive”. For the same compound, the Drug metabolism [5] was “Not Active”, the inhibition [6] was “inactive” and the inhibition [7] was “Active”. For the same compound, the metabolised at 1 h, 20 µM [8] was 12%, the Retention_time [9] was 18.2 min and the Drug metabolism [10] was “Active”. For the same compound, the inhibition [11] was “inactive”.
Compound `CCCCCCc1cc2ccccc2n1C(=O)CC(C)(C)CC(=O)O` has an IC50 [1] of 11000 nM.
For `CCCCCCc1nc2ccccc2cc1C(=O)CCCC(=O)O`, the IC50 [1] was greater than 30000 nM.
Compound `CCCCc1cc2ccccc2n1C(=O)CCCC(=O)O` has an IC50 [1] of 13700 nM.
`CCCC/C=C/c1cc2ccccc2n1C(=O)CCCC(=O)O` gave an IC50 [1] of 4030 nM.
With `CCCCCCc1cccc2ccn(C(=O)CCCC(=O)O)c12` the inhibition [1] was “Active”.
Work on `CCCCC/C=C\C[C@H](O)/C=C/C=C/C=C/C(=O)CCCC(=O)O` yielded an IC50 [12] of 2500 nM.
In the case of `CCCCCCc1c(C(=O)CC(C)CC(=O)O)c2cc(Br)ccc2n1C` (centres undefined), the IC50 [1] is reported as 26 nM.
`CCCCCCc1cc2ccccc2n1C(=O)CC1(CC(=O)O)CC1` showed an IC50 [1] of 1630 nM.
Compound `CCCCCCCCC/C=C\c1cc2ccccc2n1C(=O)CCCC(=O)O` has an IC50 [1] of 550 nM.
In the case of `CCCCCCc1cc2ccccc2n1C(=O)CCCC(=O)O`, the IC50 [1] is reported as 1130 nM.
With `CCCCCCc1c(C(=O)CC(C)CC(=O)O)c2cc(Cl)ccc2n1C` (racemic) the inhibition [2] was “inactive”, the inhibition [4] was “inactive” and the Drug metabolism [5] was “Not Active”. For the same compound, the Ratio [13] was 10, the inhibition [6] was “inactive” and the inhibition [7] was “Active”. For the same compound, the metabolised at 1 h, 20 µM [8] was 2%, the Ratio [14] was 10 and the Retention_time [9] was 14.1 min. The Drug metabolism [10] was “Active”, the inhibition [11] was “inactive” and the IC50 [15] was 33 nM.
`CCCCCCCc1cc2ccccc2n1C(=O)CCCC(=O)O` gave an IC50 [1] of 750 nM.
Work on `CCCCCCc1cc2ccccc2n1C(=O)CCC(=O)O` yielded an IC50 [1] greater than 30000 nM.
With `CCCCCCc1cn(C(=O)CCCC(=O)O)c2ccccc12` the inhibition [1] was “Active”.
`O=C(O)CCCC(=O)n1ccc2ccccc21` gave an IC50 [1] greater than 30000 nM.
In the case of `CCCCCCc1ccc2ccn(C(=O)CCCC(=O)O)c2c1`, the inhibition [1] is reported as “Active”.
In the case of `CCCCCCc1c(C(=O)CCCC(=O)O)c2cc(Cl)ccc2n1C`, the IC50 [1] is reported as 566 nM.
In the case of `CCCCCCn1cc(C(=O)CCCC(=O)O)c2ccccc21`, the inhibition [1] is reported as “Active”.
For `CCCCCCc1c(C(=O)CC(C)CC(=O)O)c2ccccc2n1C` (centres undefined), the IC50 [1] was 314 nM.
In the case of `CCCCCCc1ccc2c(ccn2C(=O)CCCC(=O)O)c1`, the inhibition [1] is reported as “Active”.
Work on `CCCCCCc1cc2cc(Cl)ccc2n1C(=O)CC(C)CC(=O)O` (centres undefined) yielded an IC50 [1] of 141 nM.
Work on `CCCCCCc1c(C(=O)CCCC(=O)O)c2ccccc2n1C` yielded an IC50 [1] of 6060 nM.
`CCCCCCc1cc2ccc(OC)cc2n1C(=O)CC(C)CC(=O)O` (centres undefined) gave an IC50 [1] of 323 nM.
In the case of `CCCCCCc1c(C(=O)CC(C)CC(=O)O)c2ccc(Cl)cc2n1C` (centres undefined), the IC50 [1] is reported as 81 nM.
With `CCCCCCc1c(C)c2ccccc2n1C(=O)CC(C)CC(=O)O` (centres undefined) the IC50 [1] was 136 nM.
In the case of `CCCCC/C=C\C[C@H](O)/C=C/C=C\C=C\C(=O)CCCC(=O)O`, the IC50 [12] is reported as 500 nM.
